Converted amounts (≈) assume the structure as drawn.
What was measured:
Leishmania panamensis = experiment: Antileshmanial activity against EpiR/GFP fused Leishmania panamensis MHOM/CO/87/UA140 intracellular amastigotes infected in human […] cells after 72 hrs by flow cytometric method; assay type: functional, cell-based; details: MHOM/CO/87/UA140, 72 h
Summary of the method: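 PMA-treated U-937 cells (3 × 10^5 cells/mL) infected with stationary-phase GFP L. panamensis promastigotes (15:1), 3 h at 34 °C, then washed. After 24 h, compounds added at 50, 12.5, 3.125 and 0.78 µg/mL for 72 h at 37 °C. EC50 by Probit; triplicate, two experiments.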

Candida albicans [1] = experiment: Antifungal activity against Candida albicans ATCC 10231 incubated for 48 hrs under dark condition by broth microdilution method; assay type: functional; details: ATCC 10231, 48 h
Summary of the method: (§1)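 CLSI M27-A3 broth microdilution in RPMI-1640, DMSO ≤1%, compounds at 250-0.98 µg/mL final. Inoculum 1-5 × 10^3 CFU/mL. Incubated 48 h at 30 °C in a moist dark chamber, read at OD405. MIC80 and MIC50 taken from % inhibition dose-response curves (mean ± SEM, triplicate). Amphotericin B was the positive control.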

Neisseria gonorrhoeae = experiment: Antibacterial activity against beta lactamase positive Neisseria gonorrhoeae ATCC 31426 by oxidase test; assay type: functional
Summary of the method: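 Agar dilution MIC on GC agar with 1% isovitalex containing increasing compound concentrations. Plates inoculated with about 1×10^4 CFU (5 µL). MIC is the lowest concentration that inhibited growth, with growth confirmed by oxidase test. Run in duplicate, repeated at least three times.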

Cryptococcus neoformans [2] = experiment: Growth inhibition of Cryptococcus neoformans ATCC 32264 at 15.62 ug/ml incubated for 48 hrs under dark condition by broth microdilution method relative to control; assay type: functional; details: ATCC 32264, 48 h, read-out: GI
Summary of the method: (§2)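 CLSI M27-A3 broth microdilution in RPMI-1640, DMSO ≤1%. Inoculum 1-5 × 10^3 CFU/mL. Incubated 48 h at 30 °C, dark. % inhibition = 100 − (OD405 test − sterility control)/(OD405 growth control − sterility control), with growth and sterility control wells. Triplicate.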

Candida albicans [3] = experiment: Growth inhibition of Candida albicans ATCC 10231 at 31.25 ug/ml incubated for 48 hrs under dark condition by broth microdilution method relative to control; assay type: functional; details: ATCC 10231, 48 h, read-out: GI; summary of the method: as §2
Trypanosoma cruzi = experiment: Antitrypanosomal activity against Trypanosoma cruzi Tulahuen intracellular amastigote harboring LacZ infected in human U937 cells after 72 hrs by CPRG/Nonidet reagent based spectrophotometric method; assay type: functional, cell-based; details: U-937, 72 h
Summary of the method: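 U-937 cells at 2.5 × 10^5 cells/mL in RPMI-1640 with 10% serum and 0.1 µg/mL PMA were infected with β-galactosidase-transfected Tulahuen epimastigotes at 5 parasites per cell. Infected cells were exposed to 50, 12.5, 3.125 and 0.78 µg/mL for 72 h. CPRG (100 uM) and 0.1% Nonidet P-40 were added for 3 h, read at 570 nm. EC50 by Probit. Triplicate, at least two experiments; benznidazole as reference.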

Pseudomonas aeruginosa = experiment: Antibacterial activity against Pseudomonas aeruginosa ATCC 27853 after 24 hrs by resazurin dye based microdilution assay; assay type: functional; details: ATCC 27853, 24 h
Summary of the method: (§3)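 MIC taken as the lowest concentration giving visible inhibition and/or by resazurin (1 mg/mL). Gentamicin was the control. Run in duplicate, repeated at least three times.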

Candida albicans [4] = experiment: Growth inhibition of Candida albicans ATCC 10231 at 62.5 ug/ml incubated for 48 hrs under dark condition by broth microdilution method relative to control; assay type: functional; details: ATCC 10231, 48 h, read-out: GI; summary of the method: as §2
Cryptococcus neoformans [5] = experiment: Antifungal activity against Cryptococcus neoformans ATCC 32264 incubated for 48 hrs under dark condition by broth microdilution method; assay type: functional; details: ATCC 32264, 48 h; summary of the method: as §1
Candida albicans [6] = experiment: Growth inhibition of Candida albicans ATCC 10231 at 3.4 ug/ml incubated for 48 hrs under dark condition by broth microdilution method relative to control; assay type: functional; details: ATCC 10231, 48 h, read-out: GI
Cryptococcus neoformans [7] = experiment: Growth inhibition of Cryptococcus neoformans ATCC 32264 at 3.4 ug/ml incubated for 48 hrs under dark condition by broth microdilution method relative to control; assay type: functional; details: ATCC 32264, 48 h, read-out: GI
Plasmodium falciparum = experiment: Antiplasmodial activity against chloroquine-sensitive Plasmodium falciparum 3D7 assessed as reduction in parasitic LDH activity after 48 hrs by Malstat reagent based […] method; assay type: functional; details: 3D7, 48 h
Summary of the method: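 Unsynchronized P. falciparum 3D7 at 0.5% parasitemia and 1% hematocrit in RPMI with 3% Albumax II. Exposed to 100, 25, 6.25 and 1.56 µg/mL for 48 h at 37 °C under 90% N2/5% CO2/5% O2. After three freeze-thaw cycles, LDH measured with Malstat and NBT/PES, 1 h in the dark, read at 650 nm. IC50 by Probit; triplicate, ≥2 experiments.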

Cryptococcus neoformans [8] = experiment: Growth inhibition of Cryptococcus neoformans ATCC 32264 at 7.8 ug/ml incubated for 48 hrs under dark condition by broth microdilution method relative to control; assay type: functional; details: ATCC 32264, 48 h, read-out: GI; summary of the method: as §2
Klebsiella pneumoniae [9] = experiment: Antibacterial activity against carbapenemase positive Klebsiella pneumoniae BAA 1705 after 24 hrs by resazurin dye based microdilution assay; assay type: functional; details: BAA 1705, 24 h; summary of the method: as §3
Escherichia coli = experiment: Antibacterial activity against Escherichia coli ATCC 25922 after 24 hrs by resazurin dye based microdilution assay; assay type: functional; details: ATCC 25922, 24 h; summary of the method: as §3
Candida albicans [10] = experiment: Growth inhibition of Candida albicans ATCC 10231 at 15.62 ug/ml incubated for 48 hrs under dark condition by broth microdilution method relative to control; assay type: functional; details: ATCC 10231, 48 h, read-out: GI; summary of the method: as §2
Cryptococcus neoformans [11] = experiment: Growth inhibition of Cryptococcus neoformans ATCC 32264 at 125 ug/ml incubated for 48 hrs under dark condition by broth microdilution method relative to control; assay type: functional; details: ATCC 32264, 48 h, read-out: GI; summary of the method: as §2
Staphylococcus aureus [12] = experiment: Antibacterial activity against vancomycin-intermediate Staphylococcus aureus after 24 hrs by resazurin dye based microdilution assay; assay type: functional; summary of the method: as §3
Klebsiella pneumoniae [13] = experiment: Antibacterial activity against ESBL positive Klebsiella pneumoniae ATCC 700603 after 24 hrs by resazurin dye based microdilution assay; assay type: functional; details: Klebsiella pneumoniae, 700603, 24 h; summary of the method: as §3
Cryptococcus neoformans [14] = experiment: Growth inhibition of Cryptococcus neoformans ATCC 32264 at 31.25 ug/ml incubated for 48 hrs under dark condition by broth microdilution method relative to control; assay type: functional; details: ATCC 32264, 48 h, read-out: GI; summary of the method: as §2
Cryptococcus neoformans [15] = experiment: Growth inhibition of Cryptococcus neoformans ATCC 32264 at 62.5 ug/ml incubated for 48 hrs under dark condition by broth microdilution method relative to control; assay type: functional; details: ATCC 32264, 48 h, read-out: GI; summary of the method: as §2
Candida albicans [16] = experiment: Growth inhibition of Candida albicans ATCC 10231 at 125 ug/ml incubated for 48 hrs under dark condition by broth microdilution method relative to control; assay type: functional; details: ATCC 10231, 48 h, read-out: GI; summary of the method: as §2
Cryptococcus neoformans [17] = experiment: Growth inhibition of Cryptococcus neoformans ATCC 32264 at 250 ug/ml incubated for 48 hrs under dark condition by broth microdilution method relative to control; assay type: functional; details: ATCC 32264, 48 h, read-out: GI; summary of the method: as §2
U-937 = experiment: Cytotoxicity against human U937 cells after 72 hrs by MTT assay; assay type: cell-based; details: u-937, 72 h
Summary of the method: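 Exponentially growing U-937 at 1 × 10^5 cells/mL in RPMI-1640 with 10% FBS were exposed to 200, 50, 12.5 and 3.125 µg/mL for 72 h at 37 °C, 5% CO2. MTT for 3 h, stopped with isopropanol/SDS, formazan read at 570 nm, blank-corrected. LC50 by Probit from % viability against untreated cells. Triplicate, at least two independent experiments.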

Staphylococcus aureus [18] = experiment: Antibacterial activity against methicillin-resistant Staphylococcus aureus ATCC 43300 after 24 hrs by resazurin dye based microdilution assay; assay type: functional; details: ATCC 43300, 24 h
Summary of the method: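 Broth microdilution in Mueller Hinton broth, inoculum 5 × 10^5 – 8 × 10^5. Compound stocks diluted in MHB with 5% DMSO and 0.1% Tween 80. Incubation 24 h at 35-37 °C. MIC is the lowest concentration with visible growth inhibition and/or by resazurin (1 mg/mL) read-out. Gentamicin as control. Run in duplicate, replicated at least three times.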

Candida albicans [19] = experiment: Growth inhibition of Candida albicans ATCC 10231 at 7.8 ug/ml incubated for 48 hrs under dark condition by broth microdilution method relative to control; assay type: functional; details: ATCC 10231, 48 h, read-out: GI; summary of the method: as §2
Candida albicans [20] = experiment: Growth inhibition of Candida albicans ATCC 10231 at 250 ug/ml incubated for 48 hrs under dark condition by broth microdilution method relative to control; assay type: functional; details: ATCC 10231, 48 h, read-out: GI; summary of the method: as §2
Staphylococcus aureus [21] = experiment: Antibacterial activity against methicillin-sensitive Staphylococcus aureus ATCC 25923 after 24 hrs by resazurin dye based microdilution assay; assay type: functional; details: ATCC 25923, 24 h; summary of the method: as §3

SMILES: CC(=O)N1N=C(c2ccc(Br)cc2)CC1c1cccc(Nc2ccnc3cc(Cl)ccc23)c1 (stereo not given)
- EC50 (Leishmania panamensis): 3.66 µg/mL (≈ 7.04 µM)
- MIC50 (Candida albicans [1]): ≥ 250 µg/mL
- MIC80 (Candida albicans [1]): ≥ 250 µg/mL
- MIC (Neisseria gonorrhoeae): > 1000 µg/mL
- inhibition of growth at 15.62 µg/mL (Cryptococcus neoformans [2]): 18.3%
- inhibition of growth at 31.25 µg/mL (Candida albicans [3]): 15.7%
- EC50 (Trypanosoma cruzi): 3.7 µg/mL (≈ 7.12 µM)
- MIC (Pseudomonas aeruginosa): > 1000 µg/mL
- inhibition of growth at 62.5 µg/mL (Candida albicans [4]): 19.1%
- MIC50 (Cryptococcus neoformans [5]): 250 µg/mL (≈ 481 µM)
- MIC80 (Cryptococcus neoformans [5]): ≥ 250 µg/mL
- inhibition of growth at 3.4 µg/mL (Candida albicans [6]): 13.7%
- inhibition of growth at 3.4 µg/mL (Cryptococcus neoformans [7]): 15.4%
- EC50 (Plasmodium falciparum): 50.1 µg/mL (≈ 96.3 µM)
- inhibition of growth at 7.8 µg/mL (Cryptococcus neoformans [8]): 16.9%
- MIC (Klebsiella pneumoniae [9]): > 1000 µg/mL
- MIC (Escherichia coli): > 1000 µg/mL
- inhibition of growth at 15.62 µg/mL (Candida albicans [10]): 15%
- inhibition of growth at 125 µg/mL (Cryptococcus neoformans [11]): 48.4%
- MIC (Staphylococcus aureus [12]): > 1000 µg/mL
- MIC (Klebsiella pneumoniae [13]): > 1000 µg/mL
- inhibition of growth at 31.25 µg/mL (Cryptococcus neoformans [14]): 19.6%
- inhibition of growth at 62.5 µg/mL (Cryptococcus neoformans [15]): 23.6%
- inhibition of growth at 125 µg/mL (Candida albicans [16]): 27.9%
- inhibition of growth at 250 µg/mL (Cryptococcus neoformans [17]): 71.2%
- LC50 (U-937): 10.2 µg/mL (≈ 19.6 µM)
- MIC (Staphylococcus aureus [18]): > 1000 µg/mL
- inhibition of growth at 7.8 µg/mL (Candida albicans [19]): 13.9%
- inhibition of growth at 250 µg/mL (Candida albicans [20]): 29.9%
- MIC (Staphylococcus aureus [21]): > 1000 µg/mL
